Values after ≈ are worked out from the molar mass of the structure shown.
Legend:
[1] = Selectivity ratio of CC50 for cytotoxicity against African green monkey Vero cells to MIC for antifungal activity against Cryptococcus gattii NR 43216; format: toxicity, cell-based
[2] = Selectivity ratio of CC50 for cytotoxicity against human Caco-2 cells to MIC for antifungal activity against Cryptococcus gattii NR 43214; format: toxicity, cell-based
[3] = Antifungal activity against Cryptococcus gattii NR 43214 assessed as inhibition of fungal growth incubated for 48 hrs by broth microdilution method; format: functional, Cryptococcus gattii VGI
Summary of the method: (§1)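 Broth microdilution per CLSI guidelines against clinical isolates, incubated at 35 °C for 24 h (Candida, Aspergillus) or 48 h (Cryptococcus). MIC was the lowest concentration giving 50% growth inhibition.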

Cryptococcus neoformans [4] = assay: Antifungal activity against Cryptococcus neoformans NR 41300 assessed as inhibition of fungal growth incubated for 48 hrs by broth microdilution method; format: functional
Summary of the method: (§2)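 Clinical isolate; CLSI broth microdilution over a range of concentrations (media listed: RPMI 1640, MOPS, YPD). MIC read as lowest concentration inhibiting growth by 50% after 48 h incubation at 35 °C.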

[5] = Antifungal activity against Cryptococcus gattii NR 43210 assessed as inhibition of fungal growth incubated for 48 hrs by broth microdilution method; format: functional, Cryptococcus gattii VGI; summary of the method: as §1
[6] = Selectivity ratio of CC50 for cytotoxicity against African green monkey Vero cells to MIC for antifungal activity against Cryptococcus neoformans NR 48770; format: toxicity, cell-based
[7] = Selectivity ratio of CC50 for cytotoxicity against human Caco-2 cells to MIC for antifungal activity against Cryptococcus gattii NR 43213; format: toxicity, cell-based
Cryptococcus neoformans [8] = assay: Antifungal activity against Cryptococcus neoformans NR 48771 assessed as inhibition of fungal growth incubated for 48 hrs by broth microdilution method; format: functional; summary of the method: as §2
Cryptococcus neoformans [9] = assay: Antifungal activity against Cryptococcus neoformans NR 41298 assessed as inhibition of fungal growth incubated for 48 hrs by broth microdilution method; format: functional; summary of the method: as §2
[10] = Plasma concentration in Sprague-Dawley rat at 25 mg/kg, po administered as single dose and measured for 18 hrs by LC/MS/MS analysis; format: ADME, organism-based
Summary of the method: (§3)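 Male naïve Sprague–Dawley rats (n=3) received a single 25 mg kg−1 oral gavage dose in 5% ethanol/45% PEG 400/50% water. EDTA-K2 blood was sampled over 24 h post-dose. Plasma levels were measured by LC/MS/MS after acetonitrile protein precipitation, and parameters came from two-compartment analysis.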

[11] = Selectivity ratio of CC50 for cytotoxicity against human Caco-2 cells to MIC for antifungal activity against Cryptococcus gattii NR 43209; format: toxicity, cell-based
[12] = Volume of distribution in Sprague-Dawley rat at 25 mg/kg, po administered as single dose by LC/MS/MS analysis; format: ADME, organism-based; details: in vivo
Summary of the method: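 Male naïve Sprague–Dawley rats (n = 3) received a single 25 mg kg−1 dose by oral gavage in 5% ethanol/45% PEG 400/50% water. EDTA-K2 blood was sampled over 24 h. Plasma levels were measured by LC/MS/MS after acetonitrile protein precipitation, and parameters came from two-compartment analysis.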

[13] = Clearance in Sprague-Dawley rat at 25 mg/kg, po administered as single dose by LC/MS/MS analysis; format: ADME, organism-based; details: in vivo; summary of the method: as §3
[14] = Selectivity ratio of CC50 for cytotoxicity against human Caco-2 cells to MIC for antifungal activity against Cryptococcus gattii NR 43216; format: toxicity, cell-based
Pichia kudriavzevii [15] = assay: Antifungal activity against Candida krusei CAB 396420 assessed as inhibition of fungal growth incubated for 24 hrs by broth microdilution method; format: functional; summary of the method: as §1
[16] = Selectivity ratio of CC50 for cytotoxicity against African green monkey Vero cells to MIC for antifungal activity against Cryptococcus gattii NR 43210; format: toxicity, cell-based
Aspergillus fumigatus = assay: Antifungal activity against Aspergillus fumigatus NR 35303 assessed as inhibition of fungal growth incubated for 24 hrs by broth microdilution method; format: functional; summary of the method: as §1
[17] = Apparent permeability of the compound measured after 4 hrs by PAMPA assay; format: ADME
Summary of the method: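 PAMPA: compound was placed in pH 6.5 donor buffer across a lipid-pretreated PVDF filter from pH 7.4 acceptor buffer, and incubated 4 h at ambient temperature. Donor and acceptor amounts at start and end were measured by UV absorbance to give apparent permeability.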

[Candida] auris [18] = Antifungal activity against Candida auris 381 assessed as inhibition of fungal growth incubated for 24 hrs by broth microdilution method; format: functional; details: Candidozyma auris
Summary of the method: (§4)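 Clinical isolate; CLSI broth microdilution over a range of concentrations (media listed: RPMI 1640, MOPS, YPD). MIC taken as lowest concentration giving 50% growth inhibition after 24 h at 35 °C.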

Candida parapsilosis [19] = assay: Antifungal activity against Candida parapsilosis CAB 502638 assessed as inhibition of fungal growth incubated for 24 hrs by broth microdilution method; format: functional; details: Lodderomyces parapsilosis; summary of the method: as §1
[20] = Selectivity ratio of CC50 for cytotoxicity against African green monkey Vero cells to MIC for antifungal activity against Cryptococcus neoformans NR 48771; format: toxicity, cell-based
Candida parapsilosis [21] = assay: Antifungal activity against Candida parapsilosis ATCC 22019 assessed as inhibition of fungal growth incubated for 24 hrs by broth microdilution method; format: functional; details: Lodderomyces parapsilosis; summary of the method: as §4
[22] = Selectivity ratio of CC50 for cytotoxicity against African green monkey Vero cells to MIC for antifungal activity against Cryptococcus neoformans NR 41300; format: toxicity, cell-based
[23] = Half life in Sprague-Dawley rat at 25 mg/kg, po administered as single dose by LC/MS/MS analysis; format: ADME, organism-based; details: in vivo; summary of the method: as §3
[24] = Selectivity ratio of CC50 for cytotoxicity against African green monkey Vero cells to MIC for antifungal activity against Cryptococcus gattii NR 43209; format: toxicity, cell-based
[25] = Antibacterial activity against Lactobacillus casei HM334 assessed as inhibition of bacterial growth; format: toxicity; details: lacticaseibacillus casei
Pichia kudriavzevii [26] = assay: Antifungal activity against Candida krusei ATCC 34135 assessed as inhibition of fungal growth incubated for 24 hrs by broth microdilution method; format: functional; summary of the method: as §1
[27] = Antibacterial activity against Lactobacillus crispatus HM370 assessed as inhibition of bacterial growth; format: toxicity
Candida albicans [28] = assay: Antifungal activity against Candida albicans ATCC 10231 assessed as inhibition of fungal growth incubated for 24 hrs by broth microdilution method; format: functional; summary of the method: as §1
Candida albicans [29] = assay: Antifungal activity against Candida albicans NR 29448 assessed as inhibition of fungal growth incubated for 24 hrs by broth microdilution method; format: functional; summary of the method: as §4
[Candida] auris [30] = Antifungal activity against Candida auris 383 assessed as inhibition of fungal growth incubated for 24 hrs by broth microdilution method; format: functional; details: Candidozyma auris; summary of the method: as §4
Cryptococcus neoformans [31] = assay: Antifungal activity against Cryptococcus neoformans NR 48773 assessed as inhibition of fungal growth incubated for 48 hrs by broth microdilution method; format: functional; summary of the method: as §2
[32] = Selectivity ratio of CC50 for cytotoxicity against human Caco-2 cells to MIC for antifungal activity against Cryptococcus neoformans NR 48767; format: toxicity, cell-based
[33] = Selectivity ratio of CC50 for cytotoxicity against human Caco-2 cells to MIC for antifungal activity against Cryptococcus neoformans NR 48773; format: toxicity, cell-based
[34] = Antifungal activity against Cryptococcus gattii NR 43213 assessed as inhibition of fungal growth incubated for 48 hrs by broth microdilution method; format: functional, Cryptococcus gattii VGI; summary of the method: as §1
[35] = AUC in Sprague-Dawley rat at 25 mg/kg, po administered as single dose by LC/MS/MS analysis; format: ADME, organism-based; parameters: dose 25 mg/kg, route po; details: in vivo; summary of the method: as §3
[36] = Selectivity ratio of CC50 for cytotoxicity against human Caco-2 cells to MIC for antifungal activity against Cryptococcus neoformans NR 48770; format: toxicity, cell-based

Row | SMILES | selectivity ratio [1] | selectivity ratio [2] | MIC [3] [µg/mL] | MIC (Cryptococcus neoformans [4]) [µg/mL] | MIC [5] [µg/mL] | selectivity ratio [6] | selectivity ratio [7] | MIC (Cryptococcus neoformans [8]) [µg/mL] | MIC (Cryptococcus neoformans [9]) [µg/mL] | selectivity ratio [11] | selectivity ratio [14] | MIC (Pichia kudriavzevii [15]) [µg/mL] | selectivity ratio [16] | MIC (Aspergillus fumigatus) [µg/mL] | Papp at 4 h [17] [×10⁻⁶ cm/s] | MIC ([Candida] auris [18]) [µg/mL] | MIC (Candida parapsilosis [19]) [µg/mL] | selectivity ratio [20] | MIC (Candida parapsilosis [21]) [µg/mL] | selectivity ratio [22] | further results
1 | Cc1nc(-c2ccc3ccccc3c2)sc1-c1nnc(N[C@@H]2CCCC[C@H]2N)o1 (relative stereo) | 64 | 64 | 1 (≈ 2.47 µM) | 1 (≈ 2.47 µM) | 1 (≈ 2.47 µM) | 64 | 64 | 1 (≈ 2.47 µM) | 1 (≈ 2.47 µM) | 64 | 64 | 1 (≈ 2.47 µM) | 64 | 4 (≈ 9.86 µM) | 57.7 | 2 (≈ 4.93 µM) | 1 (≈ 2.47 µM) | 64 | 1 (≈ 2.47 µM) | 64 | concentration at 18 h [10]: 1000 ng/mL; Vd [12]: 1.64 L; CL/F [13]: 5.33 mL/min; half-life [23]: 3.6 h; selectivity ratio [24]: 64; MIC [25]: > 128 µg/mL; MIC (Pichia kudriavzevii [26]): 1 µg/mL (≈ 2.47 µM); MIC [27]: > 128 µg/mL; MIC (Candida albicans [28]): 4 µg/mL (≈ 9.86 µM); MIC (Candida albicans [29]): 4 µg/mL (≈ 9.86 µM); MIC ([Candida] auris [30]): 1 µg/mL (≈ 2.47 µM); MIC (Cryptococcus neoformans [31]): 2 µg/mL (≈ 4.93 µM); selectivity ratio [32]: 64; selectivity ratio [33]: 64; MIC [34]: 2 µg/mL (≈ 4.93 µM); AUC [35]: 79200 ng·h/mL; selectivity ratio [36]: 64
2 | Cc1nc(-c2ccc3ccccc3c2)sc1-c1nnc(N[C@@H]2CCCC[C@@H]2N)o1 (relative stereo) | 64 | 64 | 2 (≈ 4.93 µM) | 1 (≈ 2.47 µM) | 1 (≈ 2.47 µM) | 64 | 64 | 2 (≈ 4.93 µM) | 1 (≈ 2.47 µM) | 64 | 64 | 1 (≈ 2.47 µM) | 64 | 8 (≈ 19.7 µM) | 26.3 | 2 (≈ 4.93 µM) | 1 (≈ 2.47 µM) | 64 | 1 (≈ 2.47 µM) | 64 | selectivity ratio [24]: 64; MIC [25]: 128 µg/mL (≈ 316 µM); MIC (Pichia kudriavzevii [26]): 1 µg/mL (≈ 2.47 µM); MIC [27]: > 128 µg/mL; MIC (Candida albicans [28]): 4 µg/mL (≈ 9.86 µM); MIC (Candida albicans [29]): 4 µg/mL (≈ 9.86 µM); MIC ([Candida] auris [30]): 1 µg/mL (≈ 2.47 µM); MIC (Cryptococcus neoformans [31]): 2 µg/mL (≈ 4.93 µM); selectivity ratio [32]: 64; selectivity ratio [33]: 64; MIC [34]: 2 µg/mL (≈ 4.93 µM); selectivity ratio [36]: 64

Source: ChEMBL document CHEMBL5329183, “Naphthylthiazoles: a class of broad-spectrum antifungals” (RSC Med Chem, 2023)
